Activity calls are given as the source filed them. The calls are words filed in the database; no cut-off is given here.
Tests used:
[1] = target: T1, M-phase inducer phosphatase 3 (Homo sapiens) (UniProt P30307); experiment: Inhibition of recombinant phosphatase activity of Cdc25C catalytic domain expressed in Escherichia coli BL21(DE3) using OMFP as substrate at 100 uM after 15 mins by fluorimetric assay
T1 sequence (whole entry): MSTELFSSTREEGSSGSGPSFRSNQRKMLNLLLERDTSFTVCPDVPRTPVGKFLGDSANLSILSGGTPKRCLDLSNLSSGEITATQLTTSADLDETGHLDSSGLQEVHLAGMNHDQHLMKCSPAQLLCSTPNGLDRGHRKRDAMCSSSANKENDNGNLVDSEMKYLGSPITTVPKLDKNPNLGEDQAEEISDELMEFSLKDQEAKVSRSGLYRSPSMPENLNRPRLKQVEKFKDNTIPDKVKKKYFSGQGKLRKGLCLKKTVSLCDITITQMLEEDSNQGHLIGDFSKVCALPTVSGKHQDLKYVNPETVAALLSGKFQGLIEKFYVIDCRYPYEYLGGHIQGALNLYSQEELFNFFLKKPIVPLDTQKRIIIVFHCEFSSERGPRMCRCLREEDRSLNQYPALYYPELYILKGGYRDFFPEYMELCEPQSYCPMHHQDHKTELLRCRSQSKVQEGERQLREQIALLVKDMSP

[2] = target: T2, M-phase inducer phosphatase 2 (Homo sapiens) (UniProt P30305); experiment: Inhibition of recombinant phosphatase activity of Cdc25B catalytic domain expressed in Escherichia coli BL21(DE3) using OMFP as substrate at 100 uM after 15 mins by fluorimetric assay
T2 sequence (whole entry): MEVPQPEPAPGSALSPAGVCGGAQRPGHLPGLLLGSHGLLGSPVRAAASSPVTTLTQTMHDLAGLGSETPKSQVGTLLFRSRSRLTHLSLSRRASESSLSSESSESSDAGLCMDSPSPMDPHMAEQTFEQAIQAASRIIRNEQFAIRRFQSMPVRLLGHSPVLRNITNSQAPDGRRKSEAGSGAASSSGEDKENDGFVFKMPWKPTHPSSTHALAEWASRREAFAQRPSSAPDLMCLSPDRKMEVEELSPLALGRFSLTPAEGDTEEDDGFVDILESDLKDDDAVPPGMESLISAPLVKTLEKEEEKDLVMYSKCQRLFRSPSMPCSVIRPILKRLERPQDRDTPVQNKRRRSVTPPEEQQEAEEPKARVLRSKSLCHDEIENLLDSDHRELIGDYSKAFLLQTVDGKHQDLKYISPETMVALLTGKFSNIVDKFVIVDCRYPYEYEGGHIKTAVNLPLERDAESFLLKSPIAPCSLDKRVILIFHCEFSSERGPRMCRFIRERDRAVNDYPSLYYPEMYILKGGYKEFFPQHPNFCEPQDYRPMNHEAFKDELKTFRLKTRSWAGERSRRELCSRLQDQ

[3] = target: T2, M-phase inducer phosphatase 2 (Homo sapiens); experiment: Reversible inhibition of recombinant phosphatase activity of Cdc25B catalytic domain expressed in Escherichia coli BL21(DE3) assessed as residual activity of enzyme measured after 10 fold dilution at 100 uM preincubated for 20 mins
[4] = target: T3, M-phase inducer phosphatase 1 (Homo sapiens) (UniProt P30304); experiment: Inhibition of recombinant phosphatase activity of Cdc25A catalytic domain expressed in Escherichia coli BL21(DE3) using OMFP as substrate at 100 uM after 15 mins by fluorimetric assay
T3 sequence (whole entry): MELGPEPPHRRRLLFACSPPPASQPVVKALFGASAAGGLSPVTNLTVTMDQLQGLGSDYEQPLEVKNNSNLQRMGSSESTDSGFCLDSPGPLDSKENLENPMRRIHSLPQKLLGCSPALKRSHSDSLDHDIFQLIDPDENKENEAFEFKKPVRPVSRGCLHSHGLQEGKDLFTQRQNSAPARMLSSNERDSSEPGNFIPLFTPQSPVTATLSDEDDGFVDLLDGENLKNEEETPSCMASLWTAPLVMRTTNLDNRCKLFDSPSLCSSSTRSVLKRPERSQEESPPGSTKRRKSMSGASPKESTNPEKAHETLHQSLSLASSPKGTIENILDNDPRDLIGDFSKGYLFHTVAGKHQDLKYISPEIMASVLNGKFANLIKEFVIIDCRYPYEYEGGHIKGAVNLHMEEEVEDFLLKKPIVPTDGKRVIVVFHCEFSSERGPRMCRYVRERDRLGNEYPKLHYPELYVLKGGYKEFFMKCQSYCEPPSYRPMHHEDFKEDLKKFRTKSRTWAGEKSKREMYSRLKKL

[5] = target: T4, M-phase inducer phosphatase 2 (Homo sapiens, UniProt P30305); experiment: Inhibition of recombinant phosphatase activity of Cdc25B catalytic domain expressed in Escherichia coli BL21(DE3) using OMFP as substrate by spectrofluorimetric analysis
T4 sequence (P30305 whole entry): T2 sequence (whole entry)

[6] = target: T2, M-phase inducer phosphatase 2 (Homo sapiens); experiment: Reversible inhibition of recombinant phosphatase activity of Cdc25B catalytic domain expressed in Escherichia coli BL21(DE3) assessed as residual activity of enzyme measured after 10 fold dilution at 50 uM preincubated for 20 mins
Summary of the method: (§1)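 Dilution test: Cdc25B pretreated with inhibitor for up to 20 min, mixture diluted 10-fold, and residual phosphatase activity measured to judge reversible versus irreversible inhibition.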

[7] = target: T2, M-phase inducer phosphatase 2 (Homo sapiens); experiment: Inhibition of recombinant phosphatase activity of Cdc25B catalytic domain expressed in Escherichia coli BL21(DE3) using OMFP as substrate at 50 uM by spectrofluorimetric analysis
Summary of the method: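 Single-point screen: percent inhibition of Cdc25B phosphatase activity (OMFP hydrolysis) measured with inhibitor at 50 μM.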

[8] = target: T2, M-phase inducer phosphatase 2 (Homo sapiens); experiment: Reversible inhibition of recombinant phosphatase activity of Cdc25B catalytic domain expressed in Escherichia coli BL21(DE3) assessed as residual activity of enzyme measured after 10 fold dilution at 100 uM preincubated for 20 mins
Summary of the method: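 Cdc25B (0.5 μg) preincubated 20 min at room temperature with 100 μM inhibitor or DMSO vehicle, then diluted 10-fold. Residual phosphatase activity was read after adding OMFP substrate and expressed as percent of the untreated control. Mean ± SD of three determinations.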

[9] = target: T5, M-phase inducer phosphatase 1 (Homo sapiens, UniProt P30304); experiment: Inhibition of recombinant phosphatase activity of Cdc25A catalytic domain expressed in Escherichia coli BL21(DE3) using OMFP as substrate by Lineweaver-Burk plot analysis
T5 sequence (P30304 whole entry): T3 sequence (whole entry)
Summary of the method: (§2)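 Purified recombinant Cdc25A catalytic domain; phosphatase activity measured as OMFP hydrolysis versus inhibitor concentration to derive IC50, with Ki calculated from kinetic measurements. Results are averages ± SD of three determinations.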

[10] = target: T4, M-phase inducer phosphatase 2; experiment: Competitive inhibition of recombinant phosphatase activity of Cdc25B catalytic domain expressed in Escherichia coli BL21(DE3) using OMFP as substrate by Lineweaver-Burk plot analysis
[11] = target: T5, M-phase inducer phosphatase 1; experiment: Inhibition of recombinant phosphatase activity of Cdc25A catalytic domain expressed in Escherichia coli BL21(DE3) using OMFP as substrate by spectrofluorimetric analysis; summary of the method: as §2
[12] = target: T2, M-phase inducer phosphatase 2 (Homo sapiens); experiment: Irreversible inhibition of recombinant phosphatase activity of Cdc25B catalytic domain expressed in Escherichia coli BL21(DE3) assessed as residual activity of enzyme measured after 10 fold dilution at 50 uM preincubated for 20 mins; summary of the method: as §1

Compound | inhibition [1] | inhibition [2] | inhibition [4] | inhibition [7] | other results
CN(CCC(=O)O)C1=Nc2ccc(Cl)cc2C(c2ccccc2)=[N+]([O-])C1 | 48% | 43% | 28% |  | inhibition [3]: Active
Nc1ccc(Cc2ccc(N)c(C(=O)O)c2)cc1C(=O)O |  |  |  | 52% | IC50 [5]: 23.8 µM; inhibition [6]: Active
Sc1ccc2ccccc2c1CNCc1ccccc1 | 53% | 60% | 35% |  | 
O=C(O)c1cc(C(=O)C(=O)c2cc(C(=O)O)c(O)c3ccccc23)c2ccccc2c1O |  |  |  | 26% | 
O=C(O)c1cccc(Nc2ccccc2C(=O)O)c1 |  |  |  | 18% | 
O=C(O)c1ccccc1C(=O)c1ccc(-c2ccccc2)cc1 |  |  |  | 54% | IC50 [5]: 23.1 µM; inhibition [6]: Active
O=C(O)c1ccccc1C(=O)c1cccc([N+](=O)[O-])c1 |  |  |  | 17% | 
O=C1C=C(Nc2nc(C(=O)O)cc(=O)[nH]2)c2ccccc2C1=O |  |  |  |  | IC50 [5]: 9.9 µM
Nc1ccc(-c2ccc(Nc3cc(S(=O)(=O)O)c(N)c4c3C(=O)c3ccccc3C4=O)cc2)c(S(=O)(=O)O)c1 | 49% | 89% | 72% |  | 
O=C(O)c1ccccc1C(=O)c1cccc2ccccc12 |  |  |  | 41% | 
O=C(O)c1cccc(F)c1C(=O)c1ccc2ccccc2c1 |  |  |  | 34% | 
CC(=O)c1ccc(C(=O)c2ccccc2C(=O)O)cc1 |  |  |  | 20% | 
CC1=NN(c2ccc(S(=O)(=O)O)cc2)C(=O)/C1=C/c1ccc(Cl)cc1 | 54% | 46% | 17% |  | inhibition [3]: Active
COc1cc(O)c(C(=O)c2ccccc2)cc1S(=O)(=O)O |  |  |  | 49% | 
CNc1ccc(C(=O)c2ccccc2C(=O)O)cc1[N+](=O)[O-] |  |  |  | 65% | IC50 [5]: 7.9 µM; inhibition [6]: Active
O=C(O)c1ccccc1C(=O)c1ccc(Cl)c([N+](=O)[O-])c1 |  |  |  | 13% | 

Compound | inhibition [1] | inhibition [2] | inhibition [4] | inhibition [7] | other results
CC1C2C=CC1C(c1c3ccc(=O)c(O)c-3oc3c(O)c(O)ccc13)C2C(=O)O (stereo unspecified) | 98% | 98% | 98% |  | inhibition [8]: Active
O=C(Nc1ccc2ncccc2c1)Nc1ccc2ncccc2c1 | 48% | 32% | 47% |  | inhibition [3]: Active
NS(=O)(=O)c1cc2c(cc1Cl)N=C(CCC(=O)O)NS2(=O)=O | 47% | 41% | 21% |  | inhibition [3]: Active
COc1ccc(Cc2ccc3[nH]c(=O)cc(C)c3c2)cc1S(=O)(=O)O |  |  |  |  | IC50 [5]: 133 µM; Ki [9]: 203 µM; Ki [10]: 84 µM; IC50 [11]: 86 µM
O=C(O)c1ccc(C(=O)c2ccccc2C(=O)O)cc1 |  |  |  | 12% | 
O=C(O)C1CCCN1Cc1c[nH]c2ccccc12 (stereo unspecified) | 45% | 37% | 39% |  | 
CC(C)(Oc1ccc(-c2cccc3ccccc23)cc1)C(=O)O | 50% | 40% | 47% |  | inhibition [3]: Active
O=C(C(=O)c1ccc(O)c(O)c1)c1ccc(O)c(O)c1 |  |  |  | 22% | 
O=C(O)c1ccccc1-c1ccccc1C(=O)Nc1ccc2c(c1)nc(O)c1ccccc12 | 48% | 45% | 66% |  | inhibition [3]: Active
O=C1C=C(Nc2cccc(C(=O)O)c2)c2ccccc2C1=O |  |  |  | 85% | IC50 [5]: 4.2 µM; inhibition [12]: Active
O=C(O)c1ccccc1C(=O)c1ccc(O)c([N+](=O)[O-])c1 |  |  |  | 13% | 
Nc1ccc(C(=O)O)cc1S(=O)(=O)c1cc(C(=O)O)ccc1N |  |  |  | 62% | IC50 [5]: 20.1 µM; inhibition [6]: Active
O=C(O)c1ccccc1C(=O)CCC(=O)c1ccccc1C(=O)O |  |  |  | 20% | 
O=C1C=C(Nc2nc(O)cc(C(=O)O)n2)c2ccccc2C1=O |  |  |  | 60% | inhibition [12]: Active
O=C(O)c1cccc(Oc2ccc(C(=O)O)c([N+](=O)[O-])c2)c1 |  |  |  | 37% | 
Cn1c(COc2ccccc2C(=O)O)nc2ccccc21 | 35% | 43% | 10% |  | inhibition [3]: Active
